Bridge positions count the residues as written; N and C are the ends. Square brackets hold non-standard residues; d marks the D form. Peptide text beside a SMILES is read from it. Mpa = O=C(O)CCS
Target: Vasopressin V2 receptor (Sus scrofa) (UniProt P32307)
Assay: Affinity towards vasopressin receptor in porcine renal medullary membrane using [3H]LVP
Assay type: cell membranes
Details: Renal medulla
Method in brief: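 Pig kidney medullary membrane preparation; displacement of [³H]LVP binding. IC50 taken as the ligand concentration giving 50% inhibition of binding; Kbind calculated by the competitive-inhibition equation Kbind = IC50/(1 + L/KD), with KD the dissociation constant of [³H]LVP.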

Chain of Vasopressin V2 receptor (Sus scrofa) (P32307 whole entry): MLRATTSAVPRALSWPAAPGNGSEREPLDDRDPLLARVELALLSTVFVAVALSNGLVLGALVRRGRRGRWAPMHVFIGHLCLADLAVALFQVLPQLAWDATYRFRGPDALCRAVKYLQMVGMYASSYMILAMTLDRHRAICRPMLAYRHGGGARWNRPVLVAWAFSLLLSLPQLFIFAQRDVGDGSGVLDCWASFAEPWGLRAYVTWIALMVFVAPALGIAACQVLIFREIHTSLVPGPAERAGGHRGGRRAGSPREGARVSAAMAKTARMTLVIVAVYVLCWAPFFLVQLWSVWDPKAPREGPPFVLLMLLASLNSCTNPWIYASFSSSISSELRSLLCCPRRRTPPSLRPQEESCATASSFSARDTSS

CC(C)[C@@H]1NC(=O)[C@H](Cc2ccccc2)NC(=O)[C@H](Cc2ccc(O)cc2)NC(=O)CCSSC[C@@H](C(=O)N[C@@H](CCCN=C(N)N)C(=O)N[C@@H](CCCN=C(N)N)C(N)=O)NC(=O)[C@H](CC(N)=O)NC1=O ([Mpa]YFVNCRR-NH2; disulfide 1-6)
K bind: > 1000 nM
